pIC50, pKi: −log10 of the molar value. Calls of active or inactive are those of the source. No cut-off for these calls is given here.

For orientation: pKi means the negative decadic logarithm of the Ki, by convention in mol/L. Higher therefore signals a small Ki.

Experiment [1] concerns TA3. The experiment is described as follows: Growth inhibition of mouse TA3 cells after 3 days incubation in presence of 10^-7 M pyridoxal. It is filed as functional. Conditions: for pIC50: Mus musculus, TA3, 72 h, read-out: ID50 (the source's name). Summed up:
(§1)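 Mouse mammary adenocarcinoma TA3 cells were grown in stationary upright tubes with 10% horse serum and pyridoxal at 10⁻⁷ M (minimal growth) or 10⁻⁵ M. The inoculum was 50 000 cells, with compound added in an equal volume of medium. Cells were incubated for 3 days, and growth was read by protein assay. Five tubes were used per concentration, with repeats for active compounds. The 50% inhibitory concentration was derived.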

Experiment [2] relates to TA3. Kind of experiment: Growth inhibition of mouse TA3 cells after 3 days incubation in presence of 10^-5 M pyridoxal. It counts as functional. The method, boiled down:
as §1

The target in the next experiment is T1, Pyridoxal kinase (Homo sapiens, UniProt O00764).
T1 sequence (O00764 whole entry): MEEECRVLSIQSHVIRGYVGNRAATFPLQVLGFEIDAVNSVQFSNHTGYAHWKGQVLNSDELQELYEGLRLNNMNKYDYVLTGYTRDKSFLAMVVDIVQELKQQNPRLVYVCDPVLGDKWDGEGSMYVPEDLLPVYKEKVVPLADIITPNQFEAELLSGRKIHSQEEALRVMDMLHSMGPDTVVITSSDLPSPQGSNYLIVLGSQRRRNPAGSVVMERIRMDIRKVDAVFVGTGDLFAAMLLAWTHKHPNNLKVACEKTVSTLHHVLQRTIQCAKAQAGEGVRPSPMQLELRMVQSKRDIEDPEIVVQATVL
The experiment is described as follows: Noncompetitive inhibition of pyridoxal phosphokinase (unknown origin) using ATP-gamma-[32P].

Experiment [3] deals with TA3. Kind of experiment: Growth inhibition of mouse TA3 cells at 10^-4 M after 3 days incubation in presence of 10^-7 M pyridoxal. It counts as functional.

Take `C=Cc1ncc(CO)c(C)c1O.Cl`: the pIC50 in the experiment on TA3 [1] was 5.52. For the same molecule, the ID50 in the experiment on TA3 [2] came to 3.2 ×10⁻⁵ M. The molecule also gave a pKi at Pyridoxal kinase of 4.17.
Turning to `Cc1c(CO)cnc(C=O)c1O`, the ID50 worked out at 6 ×10⁻⁵ M in the experiment on TA3 [1] and 1.6 ×10⁻⁴ M in the experiment on TA3 [2].
As for `C=Cc1c(CO)cnc(C)c1O`, the pIC50 in the experiment on TA3 [1] was 8.60. The inhibition result in the experiment on TA3 [2] was “inactive”.
`C=Cc1ncc(COP(=O)(O)O)c(C)c1O`: the values for the ID50 in the experiment on TA3 [1] and with TA3 [2] were 3.8 ×10⁻⁵ M and 1.8 ×10⁻⁴ M, respectively.
As for `C=Cc1ncc(CO)c(CO)c1O`, in the experiment with TA3 [1], the pIC50 is 5.03. Further, the inhibition result in the experiment with TA3 [2] is “Active”.
With `C=Cc1c(CO)cnc(CO)c1O`, the inhibition result in the experiment with TA3 [3] was “inactive”.
The same measure, in the same setting: with `C=Cc1ncc(COP(=O)(O)O)c(C=C)c1O` the entry was “inactive”; with `Cc1c(CO)cnc(CO)c1O`, “inactive”.
`Cc1ncc(CO)c(C)c1O`: the ID50 in the experiment with TA3 [1] is listed as 6.8 ×10⁻⁸ M. Besides, the inhibition entry in the experiment with TA3 [2] was “inactive”.
In the case of `Cc1c(CO)cnc(/C=N/O)c1O`, the “inhibition (INH)” value in the experiment with TA3 [3] came to 40%.
On to `Cc1c(CO)cnc(/C=N/NC(N)=S)c1O`, for which the pIC50 in the experiment with TA3 [1] was 5.57. In addition, the inhibition result in the experiment with TA3 [2] was “Active”.
As for `C=Cc1ncc(CO)c(C=C)c1O.Cl`, in the experiment with TA3 [1], the pIC50 was 5.17. In addition, in the experiment on TA3 [2], the ID50 is 3.2 ×10⁻⁵ M.
